Source: ChEMBL document CHEMBL2346506, “Cytotoxicity and modulation of cancer-related signaling by (Z)- and (E)-3,4,3',5'-tetramethoxystilbene isolated from Eugenia rigida” (J Nat Prod, 2013)
pIC50: −log10 of the molar value. Calls of active or inactive are those of the source. The rule behind the calls is not given here.

Tests used:
BT-549 [1] = test: Cytotoxicity against human BT549 cells assessed as growth inhibition measured after 48 hrs by Neutral Red dye assay; conditions: BT-549, 48 h
[2] = biological target: T1, Nitric oxide synthase, inducible (Mus musculus) (UniProt P29477); test: Inhibition of iNOS in LPS-induced mouse RAW264.7 cells assessed as inhibition of […] up to 33.3 uM measured after 24 hrs; type: cell-based
T1 sequence (whole entry): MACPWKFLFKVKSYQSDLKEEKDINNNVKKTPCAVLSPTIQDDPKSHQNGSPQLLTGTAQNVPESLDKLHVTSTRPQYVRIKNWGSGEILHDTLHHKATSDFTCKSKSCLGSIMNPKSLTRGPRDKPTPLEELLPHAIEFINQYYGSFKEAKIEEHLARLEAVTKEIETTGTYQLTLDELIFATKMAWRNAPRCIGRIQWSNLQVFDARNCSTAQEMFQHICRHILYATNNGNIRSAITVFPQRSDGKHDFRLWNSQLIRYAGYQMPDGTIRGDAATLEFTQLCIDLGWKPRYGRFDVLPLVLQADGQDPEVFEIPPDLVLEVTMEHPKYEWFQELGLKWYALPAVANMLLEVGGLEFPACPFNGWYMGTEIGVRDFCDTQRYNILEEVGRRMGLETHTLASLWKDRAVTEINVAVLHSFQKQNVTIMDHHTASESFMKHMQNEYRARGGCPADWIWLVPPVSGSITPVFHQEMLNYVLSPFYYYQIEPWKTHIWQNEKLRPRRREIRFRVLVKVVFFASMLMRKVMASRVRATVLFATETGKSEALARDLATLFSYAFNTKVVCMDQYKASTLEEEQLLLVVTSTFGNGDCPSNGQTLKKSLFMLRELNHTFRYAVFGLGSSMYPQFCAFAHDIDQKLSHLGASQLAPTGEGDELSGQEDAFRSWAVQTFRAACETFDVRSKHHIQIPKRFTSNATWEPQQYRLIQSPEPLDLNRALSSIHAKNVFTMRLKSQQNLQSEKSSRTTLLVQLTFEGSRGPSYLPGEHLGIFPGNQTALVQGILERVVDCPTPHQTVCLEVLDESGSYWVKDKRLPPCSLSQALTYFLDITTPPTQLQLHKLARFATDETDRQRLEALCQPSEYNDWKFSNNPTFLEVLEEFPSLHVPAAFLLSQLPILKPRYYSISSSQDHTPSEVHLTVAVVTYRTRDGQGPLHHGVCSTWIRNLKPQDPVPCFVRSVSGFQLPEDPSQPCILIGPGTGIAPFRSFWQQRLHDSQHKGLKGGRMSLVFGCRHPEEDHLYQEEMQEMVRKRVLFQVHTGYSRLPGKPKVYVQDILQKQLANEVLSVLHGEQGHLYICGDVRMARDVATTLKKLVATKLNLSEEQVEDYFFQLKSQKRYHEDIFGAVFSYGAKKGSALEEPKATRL
Outline: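 RAW 264.7 macrophages seeded at 50 000 per well and grown 24 h. Compound added 30 min before LPS (5 μg/mL), then cells incubated a further 24 h. Nitrite in the supernatant measured with Griess reagent relative to vehicle control. Parthenolide served as positive control; cytotoxicity checked in parallel.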

[3] = Inhibition of Wnt signaling pathway in human HeLa cells assessed as inhibition of Wnt3a induced luciferase treated 30 mins before induction; type: cell-based
Outline: (§1)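 Reporter assay in cells transfected with pathway luciferase plasmids. Cells plated at 0.015 × 10⁶ per well in 10% FBS, switched after 24 h to DMEM with 1% FBS, then transfected. 24 h after transfection, compound (final 40, 60, 80 or 100 μM) was added, followed 30 min later by inducer (IL-6, TGF-β, wnt3a or PMA). Luciferase was read 4 or 6 h after induction (6 h for Notch, Wnt, Hedgehog). Value is the IC50 or the lowest concentration giving maximal 50–60% inhibition; two independent experiments.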

HeLa [4] = test: Inhibition of smad3/4 signaling pathway in human HeLa cells assessed as measured as lowest concentration required 50 to 60 % inhibition of TGF-beta induced luciferase treated 30 mins before induction; type: functional
Outline: as §1

HeLa [5] = test: Inhibition of smad3/4 signaling pathway in human HeLa cells assessed as inhibition of TGF-beta induced luciferase treated 30 mins before induction; type: functional, cell-based
Outline: as §1

[6] = Inhibition of Ets signaling pathway in human HeLa cells assessed as inhibition of PMA induced luciferase treated 30 mins before induction; type: cell-based
Outline: as §1

[7] = Inhibition of Notch signaling pathway in human HeLa cells assessed as measured as lowest concentration required 50 to 60 % inhibition of PMA induced luciferase treated 30 mins before induction; type: cell-based
Outline: as §1

[8] = Inhibition of Hedgehog signaling pathway in human HeLa cells assessed as inhibition of PMA induced luciferase at 100 uM treated 30 mins before induction; type: cell-based
Outline: as §1

HL-60 [9] = test: Cytotoxicity against human HL60 cells assessed as growth inhibition measured after 48 hrs by XTT assay; type: functional, cell-based; conditions: HL-60, 48 h
[10] = Inhibition of AP1 signaling pathway in human HeLa cells assessed as measured as lowest concentration required 50 to 60 % inhibition of PMA induced luciferase treated 30 mins before induction; type: cell-based
Outline: as §1

HeLa [11] = test: Cytotoxicity against human HeLa cells assessed as growth inhibition measured after 48 hrs by Neutral Red dye assay
KB [12] = test: Cytotoxicity against human KB cells assessed as growth inhibition measured after 48 hrs by Neutral Red dye assay
HL-60 [13] = test: Inhibition of PMA induced ROS generation in human HL60 cells assessed as inhibition of ROA mediated oxidation of DCFH at 100 uM; type: functional, cell-based
Outline: (§2)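 HL-60 cells (0.8 × 10⁶/mL) in RPMI-1640 with 10% FBS were pretreated 30 min with compound (0.4–100 μM). PMA (100 ng/mL) was then added for 30 min, followed by DCFH-DA (5 μg/mL) for 15 min. DCF fluorescence read at Ex 485 / Em 530 nm and compared with vehicle control. Trolox served as positive control.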

[14] = Inhibition of NFkappaB signaling pathway in human HeLa cells assessed as measured as lowest concentration required 50 to 60 % inhibition of PMA induced luciferase treated 30 mins before induction; type: cell-based
Outline: as §1

[15] = Inhibition of Wnt signaling pathway in human HeLa cells assessed as measured as lowest concentration required 50 to 60 % inhibition of Wnt3a induced luciferase treated 30 mins before induction; type: cell-based
Outline: as §1

SK-MEL = test: Cytotoxicity against human SK-MEL cells assessed as growth inhibition measured after 48 hrs by Neutral Red dye assay
HeLa [16] = test: Inhibition of Stat3 signaling pathway in human HeLa cells assessed as inhibition of IL-6 induced luciferase treated 30 mins before induction; type: functional, cell-based
Outline: as §1

[17] = Inhibition of Ets signaling pathway in human HeLa cells assessed as measured as lowest concentration required 50 to 60 % inhibition of PMA induced luciferase treated 30 mins before induction; type: cell-based
Outline: as §1

[18] = biological target: Forkhead box protein O1 (Homo sapiens) (UniProt Q12778); test: Inhibition of FoxO signaling pathway in human HeLa cells assessed as inhibition of luciferase at 100 uM […]; type: cell-based
Forkhead box protein O1 (Homo sapiens), sequence (Q12778 whole entry): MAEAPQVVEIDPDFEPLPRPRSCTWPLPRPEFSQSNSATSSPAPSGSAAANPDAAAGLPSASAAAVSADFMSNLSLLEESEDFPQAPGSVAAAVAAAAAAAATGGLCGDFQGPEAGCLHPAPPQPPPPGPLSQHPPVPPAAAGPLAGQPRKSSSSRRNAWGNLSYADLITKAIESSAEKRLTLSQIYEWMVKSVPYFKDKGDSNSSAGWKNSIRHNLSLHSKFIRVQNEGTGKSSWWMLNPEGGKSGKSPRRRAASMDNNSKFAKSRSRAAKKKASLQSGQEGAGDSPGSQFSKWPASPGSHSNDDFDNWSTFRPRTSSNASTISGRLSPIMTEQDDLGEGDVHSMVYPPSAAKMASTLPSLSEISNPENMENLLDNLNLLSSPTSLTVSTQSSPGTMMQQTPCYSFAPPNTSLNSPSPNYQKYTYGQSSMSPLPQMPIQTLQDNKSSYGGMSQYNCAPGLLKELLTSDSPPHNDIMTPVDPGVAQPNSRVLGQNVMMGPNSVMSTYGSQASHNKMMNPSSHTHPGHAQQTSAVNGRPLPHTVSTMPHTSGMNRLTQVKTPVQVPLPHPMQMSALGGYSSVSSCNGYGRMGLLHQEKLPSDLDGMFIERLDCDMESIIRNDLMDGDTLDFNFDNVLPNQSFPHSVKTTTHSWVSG

LLC-PK1 = test: Cytotoxicity against pig LLC-PK1 cells assessed as growth inhibition measured after 48 hrs by Neutral Red dye assay; conditions: Sus scrofa, LLC-PK1, 48 h
SK-OV-3 [19] = test: Cytotoxicity against human SKOV3 cells assessed as growth inhibition measured at 100 uM after 48 hrs by […] assay; type: functional, cell-based
[20] = Inhibition of E2F signaling pathway in human HeLa cells assessed as inhibition of PMA induced luciferase at 100 uM treated 30 mins before induction; type: cell-based
Outline: as §1

[21] = biological target: Myc proto-oncogene protein (Homo sapiens) (UniProt P01106); test: Inhibition of Myc signaling pathway in human HeLa cells assessed as measured as lowest concentration required 50 to 60 % inhibition of PMA induced luciferase treated 30 mins before induction; type: cell-based
Myc proto-oncogene protein (Homo sapiens), sequence (P01106 whole entry): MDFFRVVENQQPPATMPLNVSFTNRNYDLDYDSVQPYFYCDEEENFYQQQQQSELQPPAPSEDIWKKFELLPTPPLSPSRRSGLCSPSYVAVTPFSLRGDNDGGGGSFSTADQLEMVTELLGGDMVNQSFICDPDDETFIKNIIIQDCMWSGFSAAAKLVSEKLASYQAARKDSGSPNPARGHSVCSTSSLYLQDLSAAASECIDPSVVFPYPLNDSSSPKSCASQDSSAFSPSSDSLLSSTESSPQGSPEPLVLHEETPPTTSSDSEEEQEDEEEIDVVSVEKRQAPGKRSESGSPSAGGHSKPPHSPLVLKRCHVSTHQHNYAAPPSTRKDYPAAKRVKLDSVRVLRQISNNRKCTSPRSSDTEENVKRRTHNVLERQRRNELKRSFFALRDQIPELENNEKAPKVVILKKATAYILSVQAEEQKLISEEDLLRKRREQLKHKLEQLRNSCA
Outline: as §1

[22] = Inhibition of Notch signaling pathway in human HeLa cells assessed as inhibition of PMA induced luciferase treated 30 mins before induction; type: cell-based
Outline: as §1

HeLa [23] = test: Inhibition of Stat3 signaling pathway in human HeLa cells assessed as measured as lowest concentration required 50 to 60 % inhibition of IL-6 induced luciferase treated 30 mins before induction; type: functional
Outline: as §1

[24] = Inhibition of AP1 signaling pathway in human HeLa cells assessed as inhibition of PMA induced luciferase treated 30 mins before induction; type: cell-based
Outline: as §1

[25] = Inhibition of NFkappaB signaling pathway in human HeLa cells assessed as inhibition of PMA induced luciferase treated 30 mins before induction; type: cell-based
Outline: as §1

Vero = test: Cytotoxicity against african green monkey Vero cells assessed as growth inhibition measured after 48 hrs by Neutral Red dye assay; conditions: Chlorocebus sabaeus
HL-60 [26] = test: Inhibition of PMA induced ROS generation in human HL60 cells assessed as inhibition of ROA mediated oxidation of DCFH; type: functional, cell-based
Outline: as §2

[27] = Inhibition of Hedgehog signaling pathway in human HeLa cells assessed as inhibition of PMA induced luciferase treated 30 mins before induction; type: cell-based
Outline: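 HeLa cells plated at 0.015 × 10⁶/well in 10% FBS medium, switched after 24 h to DMEM with 1% FBS, then transfected with a Hedgehog luciferase reporter. After 24 h, compounds were added at 40, 60, 80 or 100 μM final, 30 min before PMA. Luciferase was read 6 h later. The value is the IC50 or lowest concentration giving maximal 50–60% inhibition, from two independent experiments.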

[28] = Inhibition of AP1 signaling pathway in human HeLa cells assessed as inhibition of PMA induced luciferase at 100 uM treated 30 mins before induction; type: cell-based
Outline: as §1

KB [29] = test: Cytotoxicity against human KB cells assessed as growth inhibition measured at 100 uM after 48 hrs by Neutral Red dye assay
HeLa [30] = test: Cytotoxicity against human HeLa cells assessed as growth inhibition measured at 100 uM after 48 hrs by Neutral Red dye assay
BT-549 [31] = test: Cytotoxicity against human BT549 cells assessed as growth inhibition measured at 100 uM after 48 hrs by Neutral Red dye assay
SK-OV-3 [32] = test: Cytotoxicity against human SKOV3 cells assessed as growth inhibition measured after 48 hrs by Neutral Red dye assay; conditions: SK-OV-3, 48 h
[33] = Inhibition of Hedgehog signaling pathway in human HeLa cells assessed as measured as lowest concentration required 50 to 60 % inhibition of PMA induced luciferase treated 30 mins before induction; type: cell-based
Outline: as §1

| SMILES | pIC50 [3] | MED (HeLa [4]) | pIC50 (HeLa [5]) | pIC50 [6] | MED [7] | pIC50 (HL-60 [9]) | MED [14] | MED [15] | pIC50 (SK-MEL) | pIC50 (HeLa [16]) | MED [17] | inhibition [18] | pIC50 (LLC-PK1) | inhibition [20] | MED [21] | pIC50 [22] | MED (HeLa [23]) | pIC50 [25] | pIC50 (Vero) | also measured |
| --- | --- | --- | --- | --- | --- | --- | --- | --- | --- | --- | --- | --- | --- | --- | --- | --- | --- | --- | --- | --- |
| COc1cc(/C=C\c2ccc(OC)c(OC)c2)cc(OC)c1 [(Z)-3,4,3',5'-TETRAMETHOXYSTILBENE] | 4.40 | 55 µM | 4.40 | 4.40 | 40 µM | 5.37 | 80 µM | 50 µM | 5.37 | 4.30 | 65 µM | < 40% | 5.22 | < 40% | 65 µM | 4.40 | 77 µM | 4.10 | < 4.48 | pIC50 (BT-549 [1]): 5.40; inhibition [2]: inactive; inhibition [8]: < 40%; MED [10]: 80 µM; pIC50 (HeLa [11]): 5.44; pIC50 (KB [12]): 5.37; inhibition (HL-60 [13]): inactive; growth inhibition (GI) (SK-OV-3 [19]): inactive; pIC50 [24]: 4.10 |
| Cc1c(C)c2c(c(C)c1O)CCC(C)(C(=O)O)O2 (stereo not given) [TROLOX] | – | – | – | – | – | – | – | – | – | – | – | – | – | – | – | – | – | – | – | pIC50 (HL-60 [26]): 5.85 |
| Oc1ccc(/C=C/c2cc(O)cc(O)c2)cc1 [RESVERATROL] | 4.22 | 33 µM | 4.30 | 4.30 | 40 µM | 4.50 | 60 µM | 70 µM | 4.33 | 4.15 | 55 µM | < 40% | 4.28 | < 40% | 55 µM | 4.40 | 53 µM | 4.30 | 4.13 | pIC50 [27]: 4.40; inhibition [28]: < 40%; growth inhibition (GI) (KB [29]): inactive; growth inhibition (GI) (HeLa [30]): inactive; growth inhibition (GI) (BT-549 [31]): inactive; pIC50 (SK-OV-3 [32]): 3.95; MED [33]: 40 µM |
